Measured values as given in ChEMBL document CHEMBL1144097, “Triterpene trimers from Maytenus scutioides: cycloaddition compounds?” (J Nat Prod, 1999).
Activity calls are given as the source filed them.

Tests used:
HeLa = experiment: Cytotoxicity against human HeLa cells upto 40 ug/mL by MTT reduction assay; type: functional, cell-based
Procedure, shortened: (§1)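 Cells were grown as monolayers in DMEM with 10% newborn calf serum and 1% penicillin-streptomycin mixture. They were kept at 37 °C, 5% CO2 and 90% humidity. Viability was read by colorimetric MTT reduction.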

HEp-2 = experiment: Cytotoxicity against human Hep2 cells upto 40 ug/mL by MTT reduction assay; type: functional, cell-based; procedure, shortened: as §1
Staphylococcus aureus = experiment: Antibacterial activity against Staphylococcus aureus ATCC 6538 upto 40 ug/mL by disk diffusion test; type: functional, organism-based
Procedure, shortened: (§2)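 Agar disk diffusion test. Bacterial strains were maintained on Nutrient Agar and the Candida albicans yeast on Sabouraud Agar, both at 37 °C.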

Candida albicans = experiment: Antifungal activity against Candida albicans UBC 1 upto 40 ug/mL by disk diffusion test; type: functional, organism-based; procedure, shortened: as §2
Salmonella typhimurium = experiment: Antibacterial activity against Salmonella Typhimurium UBC 2 upto 40 ug/mL by disk diffusion test; type: functional, organism-based; conditions: Salmonella enterica subsp. enterica serovar Typhimurium; procedure, shortened: as §2
Salmonella sp. = experiment: Antibacterial activity against Salmonella sp. CECT 456 upto 40 ug/mL by disk diffusion test; type: functional, organism-based; procedure, shortened: as §2
Staphylococcus warneri = experiment: Antibacterial activity against Staphylococcus warneri CECT 236 upto 40 ug/mL by disk diffusion test; type: functional, organism-based; procedure, shortened: as §2
Priestia megaterium = experiment: Antibacterial activity against Bacillus megaterium CECT 44 upto 40 ug/mL by disk diffusion test; type: functional, organism-based; procedure, shortened: as §2
[1] = tested on: Staphylococcus epidermidis; experiment: Antibacterial activity against Staphylococcus epidermidis CECT 232 upto 40 ug/mL by disk diffusion test; type: functional, organism-based; procedure, shortened: as §2
Escherichia coli = experiment: Antibacterial activity against Escherichia coli CECT 99 upto 40 ug/mL by disk diffusion test; type: functional, organism-based; procedure, shortened: as §2
Staphylococcus = experiment: Antibacterial activity against Staphylococcus albus SAB C1 upto 40 ug/mL by disk diffusion test; type: functional, organism-based; procedure, shortened: as §2
Proteus mirabilis = experiment: Antibacterial activity against Proteus mirabilis CECT 170 upto 40 ug/mL by disk diffusion test; type: functional, organism-based; procedure, shortened: as §2
Bacillus subtilis = experiment: Antibacterial activity against Bacillus subtilis CECT 39 upto 40 ug/mL by disk diffusion test; type: functional, organism-based; procedure, shortened: as §2
Paenibacillus alvei = experiment: Antibacterial activity against Bacillus alvei CECT 2 upto 40 ug/mL by disk diffusion test; type: functional, organism-based; procedure, shortened: as §2
Bacillus cereus = experiment: Antibacterial activity against Bacillus cereus CECT 496 upto 40 ug/mL by disk diffusion test; type: functional, organism-based; procedure, shortened: as §2
Bacillus pumilus = experiment: Antibacterial activity against Bacillus pumilus CECT 29 upto 40 ug/mL by disk diffusion test; type: functional, organism-based; procedure, shortened: as §2
Micrococcus luteus = experiment: Antibacterial activity against Micrococcus luteus CECT 241 upto 40 ug/mL by disk diffusion test; type: functional, organism-based; procedure, shortened: as §2
Pseudomonas aeruginosa = experiment: Antibacterial activity against Pseudomonas aeruginosa AK 958 upto 40 ug/mL by disk diffusion test; type: functional, organism-based; procedure, shortened: as §2
Klebsiella pneumoniae = experiment: Antibacterial activity against Klebsiella pneumoniae CECT 367 upto 40 ug/mL by disk diffusion test; type: functional, organism-based; procedure, shortened: as §2
[2] = tested on: Staphylococcus saprophyticus; experiment: Antibacterial activity against Staphylococcus saprophyticus CECT 235 upto 40 ug/mL by disk diffusion test; type: functional, organism-based; procedure, shortened: as §2
Hafnia alvei = experiment: Antibacterial activity against Enterobacter hafniae CECT 400 upto 40 ug/mL by disk diffusion test; type: functional, organism-based; procedure, shortened: as §2

Measured: Activity

COC(=O)[C@]1(C)CC[C@]2(C)CC[C@]3(C)C4=CC=C5C(=CC(=O)[C@@]6(O)Oc7c(cc8c(c7C)[C@H]7Oc9c(cc%10c(c9C)CCC9[C@@]%10(C)CC[C@@]%10(C)[C@@H]%11C[C@](C)(C(=O)OC)CC[C@]%11(C)CC[C@]9%10C)O[C@H]7C7[C@@]8(C)CC[C@@]8(C)[C@@H]9C[C@](C)(C(=O)OC)CC[C@]9(C)CC[C@]78C)O[C@@]56C)[C@]4(C)CC[C@@]3(C)[C@@H]2C1 (stereo partly specified)
inactive: all assays above
